From ChEMBL document CHEMBL1132993, “Novel benzofuran and benzothiophene biphenyls as inhibitors of protein tyrosine phosphatase 1B with antihyperglycemic properties” (J Med Chem, 2000) come the findings set out here.

Test [1] has as its target T1, Tyrosine-protein phosphatase non-receptor type 1 (Homo sapiens, UniProt P18031).
T1 sequence (P18031 whole entry): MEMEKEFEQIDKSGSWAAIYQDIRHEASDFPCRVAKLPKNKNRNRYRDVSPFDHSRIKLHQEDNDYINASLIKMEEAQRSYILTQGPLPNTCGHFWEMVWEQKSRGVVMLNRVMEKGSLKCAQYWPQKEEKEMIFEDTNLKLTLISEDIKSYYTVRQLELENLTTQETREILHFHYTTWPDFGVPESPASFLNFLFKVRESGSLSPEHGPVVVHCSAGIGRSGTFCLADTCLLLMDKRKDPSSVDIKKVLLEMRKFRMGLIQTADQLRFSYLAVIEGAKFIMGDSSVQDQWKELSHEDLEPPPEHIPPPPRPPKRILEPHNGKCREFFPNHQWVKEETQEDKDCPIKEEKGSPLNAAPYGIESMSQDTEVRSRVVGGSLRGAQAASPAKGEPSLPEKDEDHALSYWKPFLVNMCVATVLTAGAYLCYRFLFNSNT
The experiment in a line: In vitro inhibitory activity against human recombinant protein tyrosine phosphatase 1b (PTP1B). A digest of the protocol:
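Recombinant human PTP1B, diluted in pH 7.4 Tris-HCl/EDTA/β-mercaptoethanol buffer, preincubated 10 min at 37 °C with compound in HEPES pH 7.4. Reaction ran 30 min at 37 °C. Released phosphate was read by malachite green-ammonium molybdate at 650 nm, in quadruplicate. IC50 came from four-parameter logistic regression.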

Test [2] relates to Mus musculus. Put plainly: percentage decrease in plasma glucose in the ob/ob mouse model at 25 mg/Kg/day administered per orally. It is filed as functional. A digest of the protocol:
(§1)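 Genetically obese C57 B1/6J ob/ob diabetic mice, four to six per group, dosed orally once daily for 4 days. Plasma glucose is expressed as percent change relative to the vehicle-treated group, with p < 0.05 versus vehicle. Changes that are not significant are generally less than -15%. Ciglitazone served as the reference standard.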

For test [3], the system named is Mus musculus. Put plainly: percentage decrease in plasma glucose in the ob/ob mouse model at 100 mg/kg/day administered per orally. It is filed as functional. The settings on record: route oral. In short, it runs like this:
as §1

As to `Cc1oc(-c2ccc(C(F)(F)F)cc2)nc1-c1ccc(-c2ccc(OCn3cnnn3)cc2)cc1`, in test [1], the IC50 – broadly, the concentration at which inhibition is half-maximal – was 900 nM.

Regarding `CCCCc1oc2ccccc2c1Cc1ccc2cc(O)ccc2c1`, the concentration for half-maximal inhibition (IC50) in test [1] amounted to 1300 nM.

In the case of `Oc1ccc(-c2ccc(-c3c(Cc4ccc(O)cc4O)sc4ccccc34)cc2)cc1`, the IC50 in test [1] is 580 nM.

Regarding `COc1ccc(Cc2sc3ccccc3c2-c2ccc(-c3ccc(O[C@H](Cc4ccccc4)C(=O)O)cc3)cc2)c(OC)c1`, the Decrease in the test with Mus musculus [2] was found to be 24%.

Take `O=C(O)c1ccc(S(=O)(=O)Oc2ccc(-c3ccc(-c4c(Cc5ccccc5)oc5ccccc45)cc3)cc2C2CCCC2)cc1O`: the IC50 in test [1] amounted to 28 nM.

In the case of `CCCCc1sc2ccccc2c1-c1ccc(-c2ccc(O[C@@H](C(=O)O)c3ccccc3)cc2)cc1`, the Decrease with Mus musculus [3] was 28%. Further, the IC50 in test [1] was determined as 110 nM.

As to `O=C(O)[C@H](CCN1C(=O)c2ccccc2C1=O)Oc1ccc(-c2ccc(-c3c(Cc4ccccc4)oc4ccccc34)cc2)cc1`, the IC50 in test [1] turned out to be 340 nM.

In the case of `COc1ccc(Cc2sc3ccccc3c2-c2ccc(-c3ccc(O[C@H](Cc4ccccc4)C(=O)O)cc3)cc2)cc1OC`, the Decrease in the test with Mus musculus [2] is reported as 24%. In addition, the concentration for half-maximal inhibition (IC50) in test [1] came to 120 nM.

For `Cc1oc(-c2ccc(C(F)(F)F)cc2)nc1-c1cccc(-c2ccc(OC(Cc3ccccc3)C(=O)O)cc2)c1` (stereo not drawn), the IC50 in test [1] came to 1600 nM.

On to `O=C(O)[C@@H](Cc1ccccc1)Oc1ccc(-c2ccc(-c3c(Cc4ccc(O)cc4O)sc4ccccc34)cc2)cc1`, for which, in the test on Mus musculus [2], the Decrease is recorded as 20%. In addition, the IC50 in test [1] is 120 nM.

Turning to `O=C(O)[C@@H](Cc1ccccc1)Oc1ccc(-c2ccc(-c3c(Cc4nccs4)sc4ccccc34)cc2)cc1`, the IC50 in test [1] was determined as 1160 nM.

`O=C(O)CNc1cc(-c2ccc(-c3c(Cc4ccccc4)oc4ccccc34)cc2)ccc1OCCc1ccccc1`: in test [1], the IC50 worked out at 82 nM.

For the compound `COc1ccc(-c2cc(-c3ccc(-c4c(Cc5ccccc5)sc5ccccc45)cc3)cc(-c3ccc(OC)cc3)c2OCC(=O)O)cc1`, the Decrease in the test with Mus musculus [2] was found to be 26%.

Take `COc1cccc(-c2cc(-c3ccc(-c4c(Cc5ccccc5)sc5ccccc45)cc3)ccc2OCC(=O)O)c1OC`: in test [1], the IC50 came out at 71 nM.

On to `CC(Cc1ccccc1)(Oc1ccc(-c2ccc(-c3c(Cc4ccccc4)oc4ccccc34)cc2)cc1)C(=O)O` (stereo not drawn), for which the Decrease stood at 28% in the test on Mus musculus [3] and 30% with Mus musculus [2].

Regarding `CCCCCCC(Oc1c(Br)cc(-c2ccc(-c3c(Cc4ccccc4)oc4ccccc34)cc2)cc1Br)C(=O)O` (stereo not drawn), the Decrease with Mus musculus [2] was found to be 27%. Besides, the IC50 in test [1] came to 23 nM.

For `COc1ccc(-c2cc(-c3ccc(-c4c(Cc5ccccc5)sc5ccccc45)cc3)cc(Br)c2OCC(=O)O)c(OC)c1`, in test [1], the IC50 amounted to 47 nM.

For `O=C(O)C(CCN1C(=O)c2ccccc2C1=O)Oc1c(Br)cc(-c2ccc(-c3c(Cc4ccccc4)sc4ccccc34)cc2)cc1Br` (stereo not drawn), in test [1], the IC50 was determined as 44 nM.

In the case of `Cc1oc(-c2ccc(C(F)(F)F)cc2)nc1-c1ccc2c(Br)c(OCC(=O)O)ccc2c1`, the IC50 in test [1] came to 1300 nM.

In the case of `O=C(O)CCNc1cc(-c2ccc(-c3c(Cc4ccccc4)oc4ccccc34)cc2)ccc1OCCc1ccccc1`, in the test with Mus musculus [2], the Decrease turned out to be 17%. In addition, the IC50 in test [1] came out at 140 nM.

In the case of `CC[C@H](Oc1c(Br)cc(-c2ccc(-c3c(Cc4ccccc4)oc4ccccc34)cc2)cc1Br)C(=O)O`, the IC50 in test [1] was found to be 130 nM.

Consider `O=C(O)[C@@H](Cc1ccccc1)Oc1ccc(-c2ccc(-c3c(Cc4ccc(F)cc4)sc4ccccc34)cc2)cc1`, for which, in test [1], the IC50 worked out at 120 nM.

For `O=C(O)[C@H](CCc1ccccc1)Oc1ccc(-c2ccc(-c3c(Cc4ccccc4)oc4ccccc34)cc2)cc1`, the IC50 in test [1] amounted to 220 nM.

As for `CCCCc1oc2ccccc2c1C(=O)c1ccc2c(Br)c(OC(Cc3ccccc3)C(=O)O)ccc2c1` (stereo not drawn), the IC50 in test [1] amounted to 1200 nM.

For `O=C(c1ccccc1)c1oc2ccccc2c1-c1ccc(-c2ccc(O)cc2)cc1`, the IC50 in test [1] was determined as 740 nM.

On to `O=C(O)[C@H](Cc1ccccc1)Oc1ccc(-c2ccc(-c3c(Cc4ccccc4)oc4ccccc34)cc2)cc1C1CCCC1`, for which the IC50 in test [1] turned out to be 55 nM.

As to `CCCCc1sc2ccccc2c1-c1ccc(-c2ccc(O)cc2)cc1`, the IC50 in test [1] worked out at 700 nM.

Consider `CCCCc1oc2ccccc2c1Cc1ccc2c(I)c(O)ccc2c1`, for which the IC50 in test [1] was determined as 380 nM.

As for `CCCCc1oc2ccccc2c1Cc1ccc2c(I)c(OC(Cc3ccccc3)C(=O)O)ccc2c1` (stereo not drawn), the IC50 in test [1] was 320 nM.

With `CC(=O)Oc1cc(S(=O)(=O)Oc2ccc(-c3ccc(-c4coc5ccccc45)cc3)cc2)ccc1C(=O)O`, the IC50 in test [1] came out at 1160 nM.

Consider `CCCCc1oc2ccccc2c1Cc1ccc2c(Br)c(OC(Cc3ccccc3)C(=O)O)ccc2c1` (stereo not drawn), for which the Decrease in the test with Mus musculus [3] amounted to 26%.

Regarding `O=C(O)[C@@H](Cc1ccccc1)Oc1ccc(-c2ccc(-c3c(Cc4ccccc4)sc4ccccc34)cc2)cc1`, the Decrease in the test on Mus musculus [3] was found to be 37%.

`O=C(O)COc1c(Br)cc(-c2ccc(-c3c(Cc4ccccc4)sc4ccccc34)cc2)cc1Br`: the IC50 in test [1] was 100 nM.

For the compound `Cc1ccc2oc(Cc3ccccc3)c(-c3ccc(-c4ccc(O[C@H](Cc5ccccc5)C(=O)O)cc4)cc3)c2c1`, the IC50 in test [1] came out at 410 nM.

Take `O=C(O)[C@@H](Cc1ccccc1)Oc1ccc(-c2ccc(-c3c(Cc4ccccc4)oc4ccccc34)cc2)cc1`: the Decrease with Mus musculus [3] is given as 35%.

As to `CCCCc1oc2ccccc2c1Cc1ccc2c(Br)c(OCC(=O)O)ccc2c1`, the IC50 in test [1] came out at 1400 nM.

In the case of `O=C(O)c1ccc(S(=O)(=O)Oc2c(Br)cc(-c3ccc(-c4c(Cc5ccccc5)sc5ccccc45)cc3)cc2Br)cc1O`, the Decrease in the test on Mus musculus [3] was 25%.

As for `CCCCc1oc2ccccc2c1Cc1ccc2c(Br)c(OCn3cnnn3)ccc2c1`, the IC50 in test [1] worked out at 700 nM.

As for `O=C(O)[C@H](Cc1ccccc1)Oc1ccc(-c2ccc(-c3c(Cc4ccccc4)oc4ccc(F)cc34)cc2)cc1`, the 50% inhibitory concentration (IC50) in test [1] came out at 130 nM.

In the case of `O=C(O)c1ccccc1C(=O)NCCC(Oc1c(Br)cc(-c2ccc(-c3c(Cc4ccccc4)sc4ccccc34)cc2)cc1Br)C(=O)O` (stereo not drawn), the IC50 in test [1] is 180 nM.

Turning to `CCOc1ccc(-c2cc(-c3ccc(-c4c(Cc5ccccc5)sc5ccccc45)cc3)ccc2OCC(=O)O)cc1`, the half-inhibitory concentration (IC50) in test [1] was 52 nM.

For the compound `O=C(O)c1ccc(S(=O)(=O)Oc2ccc(-c3ccc(-c4c(Cc5ccccc5)oc5ccccc45)cc3)cc2)cc1O`, the Decrease in the test on Mus musculus [2] amounted to 18%.

As to `COc1ccc(-c2cc(-c3ccc(-c4c(Cc5ccccc5)sc5ccccc45)cc3)ccc2O[C@H](Cc2ccccc2)C(=O)O)cc1`, in test [1], the IC50 was 53 nM.

With `O=C(O)c1ccc(COc2ccc(-c3ccc(-c4c(Cc5ccccc5)oc5ccccc45)cc3)cc2)cc1`, the half-inhibitory concentration (IC50) in test [1] is 360 nM.

As for `CCCCc1oc2ccccc2c1Cc1ccc(-c2ccc(OCn3cnnn3)cc2)cc1`, the IC50 in test [1] was determined as 510 nM.

On to `CCCCc1oc2ccccc2c1C(=O)c1ccc2c(Br)c(OCn3cnnn3)ccc2c1`, for which the Decrease with Mus musculus [3] turned out to be 25%. Also, the IC50 in test [1] came out at 1100 nM.

On to `O=C(O)[C@H](Cc1ccccc1)Oc1ccc(-c2ccc(-c3c(Cc4ccccc4)oc4ncccc34)cc2)cc1`, for which the IC50 in test [1] was 590 nM.

As to `O=C(O)CCCOc1ccc(-c2ccc(-c3c(Cc4ccccc4)sc4ccccc34)cc2)cc1Br`, the IC50 in test [1] amounted to 170 nM.

Regarding `Oc1ccc(Cc2sc3ccccc3c2-c2ccc(-c3ccc(O)cc3)cc2)cc1`, in test [1], the IC50 worked out at 1080 nM.

Turning to `O=C(O)C(Cc1ccccc1)Oc1ccc(-c2ccc(-c3c(Cc4ccccc4)oc4ccccc34)cc2)cc1` (stereo not drawn), in the test on Mus musculus [3], the Decrease was found to be 40%.

Take `O=C(O)c1ccccc1C(=O)Nc1cc(-c2ccc(-c3c(Cc4ccccc4)oc4ccccc34)cc2)ccc1O`: the IC50 in test [1] came to 160 nM.

Consider `C[C@@H](Oc1ccc(-c2ccc(-c3c(Cc4ccccc4)oc4ccccc34)cc2)cc1)C(=O)O`, for which the Decrease was 39% in the test on Mus musculus [3] and -1% in the test with Mus musculus [2].

In the case of `Oc1c(I)cc(-c2ccc(-c3c(Cc4ccccc4)sc4ccccc34)cc2)cc1I`, in test [1], the half-maximal inhibitory concentration (IC50) came out at 520 nM.

Consider `CCCCc1oc2ccccc2c1-c1ccc(-c2ccc(OC(Cc3ccccc3)C(=O)O)cc2)cc1` (stereo not drawn), for which the Decrease in the test with Mus musculus [3] worked out at 34%.

As for `O=C(O)[C@@H](Cc1ccccc1)Oc1ccc(-c2ccc(-c3oc4ccccc4c3Cc3ccccc3)cc2)cc1`, in test [1], the IC50 came out at 350 nM.

As to `CCCCc1oc2ccccc2c1C(O)c1ccc2cc(O)ccc2c1` (stereo not drawn), the IC50 in test [1] stood at 1100 nM.

For `O=C(O)COc1ccc(-c2ccc(-c3c(Cc4ccccc4)sc4ccccc34)cc2)cc1-c1ccccc1`, in test [1], the concentration for half-maximal inhibition (IC50) turned out to be 100 nM.

Take `O=C(O)COc1ccc(-c2ccc(-c3c(Cc4ccccc4)oc4ccccc34)cc2)cc1C1CCCC1`: the IC50 in test [1] came out at 170 nM.

On to `CCCCc1sc2ccccc2c1-c1ccc(-c2ccc(O[C@H](Cc3ccccc3)C(=O)O)cc2)cc1`, for which the Decrease in the test on Mus musculus [3] stood at 27%. For the same compound, the IC50 in test [1] was 170 nM.

On to `COc1ccc(-c2cc(-c3ccc(-c4c(Cc5ccccc5)sc5ccccc45)cc3)cc(Br)c2OCC(=O)O)cc1`, for which the Decrease in the test on Mus musculus [2] turned out to be 30%.

With `O=C(O)[C@@H](Cc1ccccc1)Oc1ccc(-c2ccc(-c3c(Cc4ccccc4)sc4ccccc34)cc2)cc1-c1ccc(Cl)cc1`, the IC50 in test [1] is 52 nM.

Consider `Oc1ccc(-c2ccc(-c3c(Cc4ccccc4)oc4ccccc34)cc2)cc1`, for which the IC50 in test [1] came to 920 nM.

In the case of `Cc1oc(-c2ccc(C(F)(F)F)cc2)nc1-c1ccc(-c2ccc(OC(Cc3ccccc3)C(=O)O)cc2)cc1` (stereo not drawn), the Decrease in the test on Mus musculus [2] turned out to be 27%.

For the compound `COC(=O)C(CCNC(=O)c1ccccc1C(=O)O)Oc1c(Br)cc(-c2ccc(-c3c(Cc4ccccc4)sc4ccccc34)cc2)cc1Br` (stereo not drawn), the IC50 in test [1] came out at 54 nM.
